Results: ChEMBL document CHEMBL1130435, “Synthesis and antitumor activity of duocarmycin derivatives: A-ring pyrrole compounds bearing cinnamoyl groups” (J Med Chem, 1997)
pIC50: −log10 of the molar value.

How the values were obtained:
HeLa [1] = test: In vitro anticellular activity expressed as inhibitory concentration for the growth of HeLa S3 cells for a period of 72 hour; assay type: functional, cell-based; settings: Homo sapiens
Procedure, shortened: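 HeLa S3 cells, 2 × 10^4 per well, precultured 24 h at 37 °C in 5% CO2, then exposed continuously to compound for 72 h. Cells detached with PBS(–) containing 0.05% trypsin and 0.02% EDTA and counted electronically. IC50 is the concentration giving 50% inhibition of cell growth.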

HeLa [2] = test: In vitro anticellular activity expressed as inhibitory concentration for the growth of human uterine cervix carcinoma HeLa S3 cells for a period of 1 hour; assay type: functional, cell-based
Procedure, shortened: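 HeLa S3 cells seeded at 2 × 10^4/well and precultured 24 h at 37 °C, 5% CO2. Pulse exposure: compound for 1 h, washed with Ca/Mg-free PBS, then grown 71 h in fresh medium. Cells detached with 0.05% trypsin/0.02% EDTA in PBS and counted electronically. IC50 is the concentration giving 50% growth inhibition.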

Mus musculus [3] = test: Treated/Control value was measured in mice(implanted subcutaneously with sarcoma 180 cells) at the dose of 4 mg/kg; assay type: functional
Procedure, shortened: (§1)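 Adult male ddY mice, five per group, implanted sc at the axillary region with passaged sarcoma 180 cells. Drug given iv starting 1 day after inoculation. Tumor length and width measured; volume = length × width²/2. T/C is mean tumor volume of treated over control. Effective if T/C ≤42% with Mann–Whitney U p < 0.05.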

Mus musculus [4] = test: Treated/Control value was measured in mice(implanted subcutaneously with sarcoma 180 cells) at the dose of 8 mg/kg; assay type: functional; procedure, shortened: as §1
Mus musculus [5] = test: Treated/Control value was measured in mice(implanted subcutaneously with sarcoma 180 cells) at the dose of 0.13 mg/kg; assay type: functional; procedure, shortened: as §1
Mus musculus [6] = test: Treated/Control value was measured in mice(implanted subcutaneously with sarcoma 180 cells) at the dose of 2 mg/kg; assay type: functional; procedure, shortened: as §1

Row | Compound | pIC50 (HeLa [1]) | pIC50 (HeLa [2]) | T/C (Mus musculus [3]) | T/C (Mus musculus [4]) | T/C (Mus musculus [5]) | T/C (Mus musculus [6])
1 | COC(=O)c1c(C)[nH]c2c1[C@@]13C[C@@H]1CN(C(=O)/C=C/c1ccc(OC)cc1)C3=CC2=O | 9.03 | 8.15 |  |  |  | 
2 | CCCOc1ccc(/C=C/C(=O)N2C[C@H]3C[C@@]34C2=CC(=O)c2[nH]c(C)c(C(=O)OC)c24)cc1 | 8.08 | 7.29 |  |  |  | 
3 | COC(=O)c1c(C)[nH]c2c1[C@@]13C[C@@H]1CN(C(=O)/C=C/c1ccc(OC)c(N)c1)C3=CC2=O | 9.28 | 8.68 |  |  |  | 
4 | COC(=O)c1c(C)[nH]c2c1[C@@]13C[C@@H]1CN(C(=O)/C=C/c1ccc(N(C)C)cc1)C3=CC2=O | 8.80 | 7.92 |  |  |  | 
5 | CCCCCOc1ccc(/C=C/C(=O)N2C[C@H]3C[C@@]34C2=CC(=O)c2[nH]c(C)c(C(=O)OC)c24)cc1 | 7.30 | < 7.00 |  |  |  | 
6 | COC(=O)c1c(C)[nH]c2c1[C@@]13C[C@@H]1CN(C(=O)/C=C/c1ccc(C)cc1)C3=CC2=O | 8.64 | 7.48 |  |  |  | 
7 | CCN(CC)c1cc(/C=C/C(=O)N2C[C@H]3C[C@@]34C2=CC(=O)c2[nH]c(C)c(C(=O)OC)c24)ccc1OC | 8.64 | 8.02 |  |  |  | 
8 | CCc1ccc(/C=C/C(=O)N2C[C@H]3C[C@@]34C2=CC(=O)c2[nH]c(C)c(C(=O)OC)c24)cc1 | 8.42 | 7.29 |  |  |  | 
9 | COC(=O)c1c(C)[nH]c2c1[C@@]13C[C@@H]1CN(C(=O)/C=C/c1ccc(OC)c(OCCCN)c1)C3=CC2=O | 8.85 | 8.23 |  |  |  | 
10 | COC(=O)c1c(C)[nH]c2c1[C@@]13C[C@@H]1CN(C(=O)/C=C/c1ccc(OCc4ccc(OC)cc4)cc1)C3=CC2=O | 9.09 | 7.89 |  |  |  | 
11 | C=CCOc1ccc(/C=C/C(=O)N2C[C@H]3C[C@@]34C2=CC(=O)c2[nH]c(C)c(C(=O)OC)c24)cc1 | 8.12 | 7.41 |  |  |  | 
12 | COC(=O)c1c(C)[nH]c2c1[C@@]13C[C@@H]1CN(C(=O)/C=C/c1ccc(NC(=O)OC(C)(C)C)cc1)C3=CC2=O | 9.25 | 8.40 |  |  |  | 
13 | COC(=O)c1c(C)[nH]c2c1[C@@]13C[C@@H]1CN(C(=O)c1cc4cc(OC)c(OC)c(OC)c4[nH]1)C3=CC2=O | 9.80 | 9.30 |  |  |  | 
14 | COC(=O)c1c(C)[nH]c2c1[C@@]13C[C@@H]1CN(C(=O)/C=C/c1ccc(N)cc1)C3=CC2=O | 8.59 | 7.49 |  |  |  | 
15 | COC(=O)c1c(C)[nH]c2c1[C@@]13C[C@@H]1CN(C(=O)/C=C/c1ccc(O)cc1)C3=CC2=O | 8.46 | 7.72 |  |  |  | 
16 | COC(=O)COc1cc(/C=C/C(=O)N2C[C@H]3C[C@@]34C2=CC(=O)c2[nH]c(C)c(C(=O)OC)c24)ccc1OC | 9.07 | 8.89 |  |  |  | 
17 | COC(=O)c1c(C)[nH]c2c1[C@@]13C[C@@H]1CN(C(=O)/C=C/c1ccc(OC)c(N(C)C)c1)C3=CC2=O | 9.04 | 8.60 |  |  |  | 

More lines, main results first:

Row | pIC50 (HeLa [1]) | pIC50 (HeLa [2]) | Compound | T/C (Mus musculus [3]) | T/C (Mus musculus [4]) | T/C (Mus musculus [5]) | T/C (Mus musculus [6])
18 | < 6.00 | 5.00 | COC(=O)c1c(C)[nH]c2c1C1C(=CC2OC(=O)N(C)C)N(C(=O)/C=C/c2ccc(OC)c(OCC(=O)O)c2)C[C@H]1CBr (some centres undefined) | 0.72 |  |  | 
19 | 8.80 | 8.52 | COC(=O)c1c(C)[nH]c2c1[C@@]13C[C@@H]1CN(C(=O)/C=C/c1ccc(OC)c(OCCCN(C)C)c1)C3=CC2=O |  |  |  | 
20 | 9.13 | 8.70 | COC(=O)c1c(C)[nH]c2c1[C@@]13C[C@@H]1CN(C(=O)/C=C/c1ccc(OC)c(OCCCN=[N+]=[N-])c1)C3=CC2=O |  |  |  | 
21 | 8.64 | 8.13 | COC(=O)c1c(C)[nH]c2c1[C@@]13C[C@@H]1CN(C(=O)/C=C/c1ccc(OC)c(OCC(=O)OC(C)(C)C)c1)C3=CC2=O |  |  |  | 
22 | 6.55 | 5.68 | CCN(CC)c1cc(/C=C/C(=O)N2C[C@@H](CBr)C3C2=CC(OC(=O)N2CCN(C)CC2)c2[nH]c(C)c(C(=O)OC)c23)ccc1OC.Cl (some centres undefined) |  | 0.2 |  | 
23 | 7.21 | 5.92 | COC(=O)c1c(C)[nH]c2c1C1C(=CC2OC(=O)N2CCN(CC(=O)NC(C)C)CC2)N(C(=O)/C=C/c2ccc(OC)cc2)C[C@H]1CBr.Cl (some centres undefined) |  | 0.12 |  | 
24 | 7.52 | 6.54 | COC(=O)c1c(C)[nH]c2c1C1C(=CC2OC(=O)N2CCN(C)CC2)N(C(=O)/C=C/c2ccc(OC)c(N)c2)C[C@H]1CBr.Cl (some centres undefined) |  | 0.39 |  | 
25 | 7.52 | 6.54 | COC(=O)c1c(C)[nH]c2c1C1C(=CC2OC(=O)N2CCN(C)CC2)N(C(=O)/C=C/c2ccc(OC)c(OCCCN)c2)C[C@H]1CBr.Cl (some centres undefined) |  |  | 0.77 | 
26 | 6.65 | 6.00 | COC(=O)c1c(C)[nH]c2c1C1C(=CC2OC(=O)N2CCC(N3CCCCC3)CC2)N(C(=O)/C=C/c2ccc(OC)cc2)C[C@H]1CBr.Cl (some centres undefined) | 0.17 |  |  | 
27 | 7.28 | 6.37 | COC(=O)c1c(C)[nH]c2c1C1C(=CC2OC(=O)N2CCN(C)CC2)N(C(=O)/C=C/c2ccc(OC)c(N(C)C)c2)C[C@H]1CBr.Cl (some centres undefined) |  |  |  | 0.13
28 | 7.43 | 5.74 | COC(=O)c1c(C)[nH]c2c1C1C(=CC2OC(=O)N2CCN(C)CC2)N(C(=O)/C=C/c2ccc(OC)cc2)C[C@H]1CBr.Cl (some centres undefined) | 0.2 |  |  | 
